Data: ChEMBL document CHEMBL3414559, “Novel C-4 heteroaryl 13-cis-retinamide Mnk/AR degrading agents inhibit cell proliferation and migration and induce apoptosis in human breast and prostate cancer cells and suppress growth of MDA-MB-231 human breast and CWR22Rv1 human prostate tumor xenografts in mice” (J Med Chem, 2015)
Each block holds one compound with its values, some of them ahead of it. Activity calls are given as the source filed them. The calls are words filed in the database; no cut-off is given here.

Key:
MDA-MB-231 [1] = assay: Antitumor activity against human MDA-MB-231 cells xenografted in SCID mouse assessed as tumor growth at 20 mg/kg, ip dosed once daily for 5 days per week for 28 days; type: functional; details: route intraperitoneal, in the assay text read “athymic nude mouse” for “SCID mouse”
Procedure, shortened: (§1)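 Athymic nude female mice with subcutaneous MDA-MB-231 tumors (10 × 10⁶ cells; ~100 mm³ at randomization, n = 6/group) dosed ip once daily, 5 days/week for 28 days, in 40% β-cyclodextrin/ddH₂O; vehicle controls. %T/C computed as median tumor volume treated vs control at day 28 × 100. Body weight monitored.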

LNCaP [2] = assay: Reduction in Mnk2 protein expression in human LNCAP cells at 0.6 uM to 20 uM after 24 hrs by SDS-PAGE and Western blotting method; type: functional, cell-based
Procedure, shortened: (§2)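 LNCaP cells (RPMI 1640, 10% FBS) exposed 24 h to 0.6–20 μM, DMSO vehicle control; equal protein on SDS–PAGE, immunoblotted for fAR, Mnk1/2, peIF4E, cyclin D1 and cleaved PARP; β-actin reprobe for loading.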

MDA-MB-231 [3] = assay: Growth inhibition of human MDA-MB-231 cells by MTT assay; type: functional
Procedure, shortened: (§3)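 Cells grown in RPMI 1640 with 10% FBS, plated at 2500 cells/well, treated across a dose range; growth read by MTT. GI50 taken from dose–response curves by nonlinear regression, at least three independent experiments.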

MCF7 = assay: Reduction in Mnk2 protein expression in human MCF7 cells at 0.63 uM to 20 uM after 24 hrs by SDS-PAGE and Western blotting method; type: functional, cell-based
Procedure, shortened: (§4)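 Breast cancer cells in RPMI 1640 with 10% FBS treated 24 h at indicated concentrations, DMSO vehicle control; equal protein loaded on SDS–PAGE and immunoblotted for Mnk1, Mnk2, peIF4E, eIF4E and cleaved PARP; blots reprobed for GAPDH as loading control.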

LNCaP [4] = assay: Reduction in fAR protein expression in human LNCAP cells at 0.6 uM to 20 uM after 24 hrs by SDS-PAGE and Western blotting method; type: functional, cell-based
Procedure, shortened: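 LNCaP cells were treated for 24 h across 0.6–20 μM, with vehicle (DMSO) controls. Equal protein from lysates was run on SDS–PAGE and immunoblotted for fAR, Mnk1/2, peIF4E, cyclin D1 and cleaved PARP. Blots were reprobed for β-actin as loading control.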

MDA-MB-231 [5] = assay: Reduction in peIF4E protein expression in human MDA-MB-231 cells at 0.63 uM to 20 uM after 24 hrs by SDS-PAGE and Western blotting method; type: functional, cell-based
Procedure, shortened: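 MCF-7, MDA-MB-231 and MDA-MB-468 cells, kept in RPMI 1640 with 10% FBS, were exposed for 24 h to a range of concentrations, with DMSO vehicle controls. Equal protein from lysates was separated by SDS–PAGE and probed for Mnk1, Mnk2, peIF4E, eIF4E and cPARP. GAPDH reprobing served as loading control.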

LNCaP [6] = assay: Reduction in Mnk1 protein expression in human LNCAP cells at 0.6 uM to 20 uM after 24 hrs by SDS-PAGE and Western blotting method; type: functional, cell-based; procedure, shortened: as §2
[7] = target: T1, Androgen receptor (Homo sapiens) (UniProt P10275); details: LNCaP, at 10 µM
T1 sequence (whole entry): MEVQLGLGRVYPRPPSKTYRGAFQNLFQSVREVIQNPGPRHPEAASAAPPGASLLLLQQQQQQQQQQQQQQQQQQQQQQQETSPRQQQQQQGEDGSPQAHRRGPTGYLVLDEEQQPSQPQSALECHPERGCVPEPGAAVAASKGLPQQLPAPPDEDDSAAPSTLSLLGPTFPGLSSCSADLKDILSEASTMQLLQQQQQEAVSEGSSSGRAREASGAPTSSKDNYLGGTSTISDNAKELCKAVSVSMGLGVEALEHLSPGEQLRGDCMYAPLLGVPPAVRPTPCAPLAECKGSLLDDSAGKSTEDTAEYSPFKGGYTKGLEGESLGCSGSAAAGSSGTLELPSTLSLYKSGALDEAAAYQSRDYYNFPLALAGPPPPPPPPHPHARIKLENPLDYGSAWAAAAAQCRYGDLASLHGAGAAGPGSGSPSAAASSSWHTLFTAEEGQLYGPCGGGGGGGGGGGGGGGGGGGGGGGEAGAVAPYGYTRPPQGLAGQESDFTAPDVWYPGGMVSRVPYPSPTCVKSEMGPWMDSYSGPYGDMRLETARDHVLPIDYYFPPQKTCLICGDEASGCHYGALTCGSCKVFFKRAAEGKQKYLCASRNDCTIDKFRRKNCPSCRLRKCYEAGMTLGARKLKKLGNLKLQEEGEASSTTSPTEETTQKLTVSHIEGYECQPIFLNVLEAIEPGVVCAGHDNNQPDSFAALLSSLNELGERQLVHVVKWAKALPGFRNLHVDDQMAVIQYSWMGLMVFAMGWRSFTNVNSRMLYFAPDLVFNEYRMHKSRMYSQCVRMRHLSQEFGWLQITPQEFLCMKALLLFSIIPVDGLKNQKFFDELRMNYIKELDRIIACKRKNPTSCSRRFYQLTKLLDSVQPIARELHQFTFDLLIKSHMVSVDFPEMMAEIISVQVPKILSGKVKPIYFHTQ

MDA-MB-231 [8] = assay: Antitumor activity against human MDA-MB-231 cells xenografted in SCID mouse assessed as inhibition of tumor growth at 20 mg/kg, ip dosed once daily for 5 days per week for 28 days; type: functional; details: MDA-MB-231, ip, in the assay text read “athymic nude mouse” for “SCID mouse”, route intraperitoneal, read-out: TGI; procedure, shortened: as §1
MDA-MB-231 [9] = assay: Inhibition of cell migration of human MDA-MB-231 cells at 5 uM after 24 hrs by wound healing assay; type: functional, cell-based
Procedure, shortened: (§5)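 Cells (5 × 10⁵ per well) grown to confluence, monolayer scratched at time zero, then exposed to 5 μM for 24 h; initial and final wounds photographed at 100×.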

PC-3 = assay: Inhibition of cell migration of human PC3 cells at 5 uM after 24 hrs by wound healing assay; type: functional, cell-based; procedure, shortened: as §5
[10] = Growth inhibition of human PC3 cells by MTT assay; type: functional; details: PC-3; procedure, shortened: as §3
MDA-MB-231 [11] = assay: Induction of apoptosis in human MDA-MB-231 cells assessed as increase in c-PARP formation at 0.63 uM to 20 uM after 24 hrs by SDS-PAGE and Western blotting method; type: functional, cell-based; procedure, shortened: as §4
LNCaP [12] = assay: Reduction in cell viability in human LNCAP cells at 5 uM after 72 hrs by MTT assay; type: functional, cell-based
Procedure, shortened: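 LNCaP cells transfected with 100 nM AR and/or Mnk1 siRNA (or scrambled control) by lipofection for 18 h, washed twice with PBS, returned to growth medium; drug added 24 h later, viability read by MTT after 72 h. Untransfected cells treated alike. Knockdown confirmed by immunoblot; three independent experiments, normalized to control cells.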

GI50 (MDA-MB-231 [3]): 2.23 µM
inhibition [7]: Active
SMILES: CC1=C(/C=C/C(C)=C/C=C/C(C)=C\C(=O)NCc2ccc(O)cc2)C(C)(C)CCC1n1ccnc1 (configuration not stated)
T/C (MDA-MB-231 [1]): 14.6%
inhibition (LNCaP [2]): Dose-dependent effect
inhibition (MCF7): Dose-dependent effect
inhibition (LNCaP [4]): Dose-dependent effect
inhibition (MDA-MB-231 [5]): Dose-dependent effect
inhibition (LNCaP [6]): Dose-dependent effect
inhibition in vivo at 20 mg/kg (MDA-MB-231 [8]): 85.4%
inhibition (MDA-MB-231 [9]): Active
inhibition (PC-3): Active
GI50 [10]: 3.54 µM
Activity (MDA-MB-231 [11]): Dose-dependent effect

GI50 (MDA-MB-231 [3]): 8.51 µM
inhibition [7]: Active
SMILES: CC1=C(/C=C/C(C)=C/C=C/C(C)=C\C(=O)Nc2cccc(F)c2)C(C)(C)CCC1n1ccnc1 (configuration not stated)
T/C (MDA-MB-231 [1]): 14.6%
inhibition (LNCaP [2]): Dose-dependent effect
inhibition (MCF7): Dose-dependent effect
inhibition (LNCaP [4]): Dose-dependent effect
inhibition (MDA-MB-231 [5]): Dose-dependent effect
inhibition (LNCaP [6]): Dose-dependent effect
inhibition in vivo at 20 mg/kg (MDA-MB-231 [8]): 85.4%
inhibition (MDA-MB-231 [9]): Active
Activity (LNCaP [12]): Active
inhibition (PC-3): Active
GI50 [10]: 5.62 µM
Activity (MDA-MB-231 [11]): Dose-dependent effect
